From ChEMBL document CHEMBL1127471, “Tricyclic analogues of acyclovir and ganciclovir. Influence of substituents in the heterocyclic moiety on the antiviral activity” (1994)
Converted amounts (≈) assume the structure as drawn.

Experiments:
Format in all cases: functional
[1] = test system: Human alphaherpesvirus 3; test: The minimum inhibitory concentration was measured on HEL cells against Varicella zoster virus (OKA strain); conditions: Human alphaherpesvirus 3, oka
Summary of the method: (§1)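 Antiviral endpoint was the concentration reducing virus plaque formation by 50% in HEL cell cultures. Values are means of two to six independent determinations.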

[2] = test system: Human alphaherpesvirus 1; test: The minimum inhibitory concentration was measured on E6SM cells against TK+/TK-Herpes simplex virus type 1 (VMW1837 strain)
Summary of the method: (§2)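 Antiviral endpoint was the concentration reducing virus-induced cytopathicity by 50% in […] cell cultures. Values are means of two to six independent determinations.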

[3] = test system: Human alphaherpesvirus 3; test: The minimum inhibitory concentration was measured on HEL cells against TK-Varicella zoster virus (YS-R strain); conditions: Human alphaherpesvirus 3, ys-r; summary of the method: as §1
[4] = The minimum inhibitory concentration was measured against Herpes simplex virus type 1 (KOS strain) on E6SM cells; conditions: Human alphaherpesvirus 1; summary of the method: as §2
[5] = test system: HEL; test: The […] was measured on HEL cells in cell growth; conditions: Homo sapiens
[6] = test system: E6SM; test: The minimum inhibitory concentration was measured on E6SM cells for morphological alteration; conditions: Homo sapiens
Summary of the method: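 In uninfected E6SM cells, the value is the concentration giving a microscopically detectable change in normal cell morphology. Values are means of two to six independent determinations.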

[7] = test system: Human alphaherpesvirus 3; test: The minimum inhibitory concentration was measured on HEL cells against TK-Varicella zoster virus (07/1 strain); summary of the method: as §1
[8] = test system: Cytomegalovirus; test: The minimum inhibitory concentration was measured on HEL cells against Cytomegalovirus virus (Davis strain); conditions: Human betaherpesvirus 5; summary of the method: as §1
[9] = test system: Human alphaherpesvirus 1; test: The minimum inhibitory concentration was measured on E6SM cells against Herpes simplex virus type 1 (F strain); summary of the method: as §2
[10] = test system: Human alphaherpesvirus 1; test: The minimum inhibitory concentration was measured on E6SM cells against TK-Herpes simplex virus type 1 (B2006 strain); summary of the method: as §2
[11] = test system: Vaccinia virus; test: The minimum inhibitory concentration was measured on E6SM cells against Vaccinia virus; conditions: Orthopoxvirus vaccinia; summary of the method: as §2
[12] = test system: Human alphaherpesvirus 3; test: The minimum inhibitory concentration was measured on HEL cells against Varicella zoster virus (YS strain); summary of the method: as §1
[13] = test system: Human betaherpesvirus 5; test: The minimum inhibitory concentration was measured on HEL cells against Cytomegalovirus virus (AD-169 strain); summary of the method: as §1
[14] = The minimum inhibitory concentration was measured on E6SM cells against Herpes simplex virus type 1 (McIntyre strain); conditions: Human alphaherpesvirus 1; summary of the method: as §2
[15] = test system: HEL; test: The minimum inhibitory concentration was measured on HEL cells against Cytomegalovirus virus (AD-169 strain); (<100>40); conditions: Homo sapiens; summary of the method: as §1
[16] = test system: HEL; test: The minimum inhibitory concentration was measured on HEL cells against Cytomegalovirus virus (Davis strain); (<100>40); conditions: Homo sapiens; summary of the method: as §1
[17] = test system: HEL; test: The minimum inhibitory concentration was measured on HEL cells against Cytomegalovirus virus (AD-169 strain); (<400>100); conditions: Homo sapiens; summary of the method: as §1
[18] = test system: HEL; test: The minimum inhibitory concentration was measured on HEL cells against Cytomegalovirus virus (Davis strain); (<400>100); conditions: Homo sapiens; summary of the method: as §1
[19] = test system: HEL; test: The minimum inhibitory concentration was measured on E6SM cells against Vesicular stomatitis virus; conditions: Homo sapiens; summary of the method: as §2
[20] = test system: HEL; test: The minimum inhibitory concentration was measured on HEL cells against TK-Varicella zoster virus (YS-R strain); (<400>100); conditions: Homo sapiens; summary of the method: as §1

| Compound | MIC [1] [µg/mL] | MIC [2] [µg/mL] | MIC [3] [µg/mL] | MIC [4] [µg/mL] | MIC [5] [µg/mL] | MIC [6] [µg/mL] | MIC [7] [µg/mL] | MIC [8] [µg/mL] | MIC [9] [µg/mL] | MIC [10] [µg/mL] | MIC [11] [µg/mL] | MIC [12] [µg/mL] | MIC [13] [µg/mL] | MIC [14] [µg/mL] | MIC [15] [µg/mL] | MIC [16] [µg/mL] | MIC [17] [µg/mL] | MIC [18] [µg/mL] | MIC [19] [µg/mL] | MIC [20] [µg/mL] |
| --- | --- | --- | --- | --- | --- | --- | --- | --- | --- | --- | --- | --- | --- | --- | --- | --- | --- | --- | --- | --- |
| Cc1cnc2nc3c(c(O)n12)NCN3COCCO | > 50 | > 120 | > 50 | 2.1 (≈ 7.92 µM) | > 200 | > 100 | > 50 | > 50 | 0.1 (≈ 0.377 µM) | > 50 | > 150 | > 50 | > 50 | 0.5 (≈ 1.88 µM) | – | – | – | – | – | – |
| OCCOCN1CNc2c1nc1nc(-c3ccc(Br)cc3)cn1c2O | 1 (≈ 2.46 µM) | > 70 | 230 (≈ 566 µM) | 0.6 (≈ 1.48 µM) | > 200 | ≥ 70 | 125 (≈ 308 µM) | – | 2 (≈ 4.92 µM) | – | > 70 | 4 (≈ 9.85 µM) | – | 0.2 (≈ 0.492 µM) | > 40 | > 40 | – | – | – | – |
| CC(C)(C)c1cn2c(O)c3c(nc2n1)N(COCCO)CN3 | 1 (≈ 3.25 µM) | > 125 | 127 (≈ 413 µM) | 4.5 (≈ 14.6 µM) | 167 (≈ 543 µM) | > 250 | 40 (≈ 130 µM) | – | 4 (≈ 13 µM) | – | > 250 | 2.2 (≈ 7.16 µM) | – | 2 (≈ 6.51 µM) | – | – | > 100 | > 100 | > 125 | – |
| Cc1cn2c(O)c3c(nc2n1)N(COC(CO)CO)CN3 | 1 (≈ 3.39 µM) | 1.6 (≈ 5.42 µM) | 15 (≈ 50.8 µM) | 0.015 (≈ 0.0508 µM) | > 200 | > 175 | 15 (≈ 50.8 µM) | > 50 | 0.005 (≈ 0.0169 µM) | 31 (≈ 105 µM) | > 175 | 12 (≈ 40.6 µM) | > 50 | 0.02 (≈ 0.0677 µM) | – | – | – | – | – | – |
| CC(C)(C)c1cn2c(O)c3c(nc2n1)N(COC(CO)CO)CN3 | 5 (≈ 14.8 µM) | 0.7 (≈ 2.07 µM) | 50 (≈ 148 µM) | 0.035 (≈ 0.104 µM) | > 200 | > 175 | 50 (≈ 148 µM) | > 50 | 0.1 (≈ 0.296 µM) | > 70 | > 135 | > 20 | > 50 | 0.1 (≈ 0.296 µM) | – | – | – | – | – | – |
| Cc1cn2c(O)c3c(nc2n1)N(COCCO)C(Br)N3 (centres undefined) | 215 (≈ 625 µM) | > 125 | 185 (≈ 538 µM) | 95 (≈ 276 µM) | > 200 | > 250 | 180 (≈ 523 µM) | – | 150 (≈ 436 µM) | – | > 250 | 220 (≈ 639 µM) | – | 150 (≈ 436 µM) | – | – | > 100 | > 100 | – | – |
| OCCOCN1CNc2c1nc1nc(-c3ccccc3)cn1c2O | 1.3 (≈ 3.97 µM) | > 70 | 67 (≈ 205 µM) | 0.4 (≈ 1.22 µM) | 45 (≈ 137 µM) | > 100 | 67 (≈ 205 µM) | 166 (≈ 507 µM) | 0.7 (≈ 2.14 µM) | – | > 100 | 1.4 (≈ 4.28 µM) | – | 0.2 (≈ 0.611 µM) | – | – | > 100 | – | – | – |
| OCC(CO)OCN1CNc2c1nc1nc(-c3ccccc3)cn1c2O | 0.4 (≈ 1.12 µM) | 0.5 (≈ 1.4 µM) | 1 (≈ 2.8 µM) | 0.02 (≈ 0.056 µM) | > 200 | > 175 | 3 (≈ 8.39 µM) | 7 (≈ 19.6 µM) | 0.005 (≈ 0.014 µM) | > 30 | > 90 | 3 (≈ 8.39 µM) | 20 (≈ 56 µM) | 0.005 (≈ 0.014 µM) | – | – | – | – | – | – |
| OCC(CO)OCN1CNc2c1nc1nc(-c3ccc(-c4ccccc4)cc3)cn1c2O | 10 (≈ 23.1 µM) | 2.7 (≈ 6.23 µM) | 20 (≈ 46.1 µM) | 0.02 (≈ 0.0461 µM) | > 200 | > 85 | 25 (≈ 57.7 µM) | > 50 | 0.01 (≈ 0.0231 µM) | > 60 | > 70 | > 50 | > 50 | 0.001 (≈ 0.00231 µM) | – | – | – | – | – | – |
| OCCOCN1CNc2c1nc1nc(-c3ccc(-c4ccccc4)cc3)cn1c2O | 65 (≈ 161 µM) | > 55 | – | 1.3 (≈ 3.22 µM) | > 200 | ≥ 70 | 100 (≈ 248 µM) | – | 2 (≈ 4.96 µM) | – | > 70 | 40 (≈ 99.1 µM) | – | 0.7 (≈ 1.74 µM) | – | – | > 100 | > 100 | – | > 100 |
| Cc1cn2c(O)c3c(nc2n1)N(COCCO)CN3 | 4.6 (≈ 17.3 µM) | 40 (≈ 151 µM) | 70 (≈ 264 µM) | 0.8 (≈ 3.02 µM) | > 200 | > 190 | > 50 | > 50 | 0.58 (≈ 2.19 µM) | 127 (≈ 479 µM) | > 190 | 9.4 (≈ 35.4 µM) | > 50 | 1 (≈ 3.77 µM) | – | – | – | – | – | – |
| Nc1nc2c(ncn2COCCO)c(=O)[nH]1 [ACYCLOVIR] | 0.18 (≈ 0.799 µM) | 5 (≈ 22.2 µM) | 4.7 (≈ 20.9 µM) | 0.02 (≈ 0.0888 µM) | > 200 | 350 (≈ 1550 µM) | 13.7 (≈ 60.8 µM) | – | 0.004 (≈ 0.0178 µM) | 70 (≈ 311 µM) | > 180 | 0.38 (≈ 1.69 µM) | 13.2 (≈ 58.6 µM) | 0.07 (≈ 0.311 µM) | – | – | – | – | – | – |
| O=c1[nH]c(=O)n([C@H]2C[C@H](O)[C@@H](CO)O2)cc1/C=C/Br [BRIVUDINE] | 0.005 (≈ 0.015 µM) | 52 (≈ 156 µM) | 20 (≈ 60 µM) | 0.003 (≈ 0.00901 µM) | 60 (≈ 180 µM) | > 350 | 17.5 (≈ 52.5 µM) | > 20 | 0.005 (≈ 0.015 µM) | 15 (≈ 45 µM) | 0.22 (≈ 0.66 µM) | 0.003 (≈ 0.00901 µM) | > 20 | 0.006 (≈ 0.018 µM) | – | – | – | – | – | – |
| Nc1nc2c(ncn2COC(CO)CO)c(=O)[nH]1 [GANCICLOVIR] | 0.5 (≈ 1.96 µM) | 0.08 (≈ 0.313 µM) | 1.4 (≈ 5.49 µM) | 0.003 (≈ 0.0118 µM) | > 200 | > 270 | 1.5 (≈ 5.88 µM) | 0.9 (≈ 3.53 µM) | 0.004 (≈ 0.0157 µM) | 4.5 (≈ 17.6 µM) | > 80 | 1.4 (≈ 5.49 µM) | 1.5 (≈ 5.88 µM) | 0.004 (≈ 0.0157 µM) | – | – | – | – | – | – |
| O=c1[nH]c(=O)n([C@H]2C[C@H](O)[C@@H](CO)O2)cc1I [IDOXURIDINE] | – | 20 (≈ 56.5 µM) | – | 20 (≈ 56.5 µM) | – | ≥ 400 | – | – | 7 (≈ 19.8 µM) | – | > 20 | – | – | 4 (≈ 11.3 µM) | – | – | – | – | – | – |
| NC(=O)c1ncn([C@@H]2O[C@H](CO)[C@@H](O)[C@H]2O)n1 [RIBAVIRIN] | – | 115 (≈ 471 µM) | – | 46 (≈ 188 µM) | – | 400 (≈ 1640 µM) | – | – | 23 (≈ 94.2 µM) | 53 (≈ 217 µM) | 28 (≈ 115 µM) | – | – | 16 (≈ 65.5 µM) | – | – | – | – | – | – |
